Test results reported in ChEMBL document CHEMBL3351381, “Synthesis, structure-activity relationship studies, and antibacterial evaluation of 4-chromanones and chalcones, as well as olympicin A and derivatives” (J Med Chem, 2014).
Values after ≈ are worked out from the molar mass of the structure shown.

Key:
[1] = system: Mycobacterium tuberculosis; assay: Antimicrobial activity against Mycobacterium tuberculosis H37Rv by microbroth dilution method; assay type: functional
[2] = Selectivity index, ratio of CC50 for african green monkey Vero cells to IC50 for methicillin-resistant Staphylococcus aureus NRS 70; assay type: functional
How it was run: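 Vero kidney epithelial cells were grown in DMEM/10% FBS, trypsinized, seeded at about 10% confluence and left overnight to adhere. They were then exposed to 2-fold serial compound dilutions in DMEM/FBS, and viability was read by MTT after overnight solubilization. SI = cytotoxic IC50 divided by MIC against MRSA.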

Klebsiella pneumoniae = assay: Antimicrobial activity against Klebsiella pneumoniae ATCC 33495 at >200 ug/ml by microbroth dilution method; assay type: functional
[3] = Solubility of the compound in DMEM/FBS medium; assay type: physicochemical
How it was run: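 Solubility limit estimated from 2-fold serial dilutions in DMEM with 5% FBS kept overnight at 37 °C; highest concentration with no visible precipitate taken.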

Escherichia coli [4] = assay: Antimicrobial activity against Escherichia coli K-12 by microbroth dilution method; assay type: functional
Pseudomonas aeruginosa = assay: Antimicrobial activity against Pseudomonas aeruginosa PAO1 at >200 ug/ml by microbroth dilution method; assay type: functional
Vero = assay: Cytotoxicity against african green monkey Vero cells assessed as reduction in cell viability by MTT assay; assay type: cell-based; settings: Chlorocebus sabaeus
How it was run: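 Vero kidney epithelial cells (ATCC CCL-81) in DMEM/10% FBS, trypsinized, seeded near 10% confluence, left overnight to adhere; medium swapped for DMEM/FBS with 2-fold serial compound dilutions.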

Enterococcus faecalis = assay: Antimicrobial activity against Enterococcus faecalis ATCC 33186 by microbroth dilution method; assay type: functional
Staphylococcus aureus [5] = assay: Antimicrobial activity against methicillin-sensitive Staphylococcus aureus ATCC 29213 by microbroth dilution method; assay type: functional
Staphylococcus aureus [6] = assay: Antimicrobial activity against methicillin-resistant Staphylococcus aureus NRS 70 by microbroth dilution method; assay type: functional
Escherichia coli [7] = assay: Antimicrobial activity against tolC-deficient Escherichia coli by microbroth dilution method; assay type: functional
[8] = Inhibition of purified recombinant Escherichia coli topoisomerase 1 assessed as relaxation of supercoiled plasmid DNA after 30 mins by electrophoretic analysis

SMILES | MIC [1] [µg/mL] | Selectivity Index [2] | MIC (Klebsiella pneumoniae) [µg/mL] | solubility [3] [µg/mL] | MIC (Escherichia coli [4]) [µg/mL] | MIC (Pseudomonas aeruginosa) [µg/mL] | IC50 (Vero) [µg/mL] | MIC (Enterococcus faecalis) [µg/mL] | MIC (Staphylococcus aureus [5]) [µg/mL] | MIC (Staphylococcus aureus [6]) [µg/mL] | MIC (Escherichia coli [7]) [µg/mL] | IC50 [8] [µM]
CCCCCCCC1C/C(=N\O)c2c(O)cc(O)cc2O1 (stereo not drawn) | 100 (≈ 341 µM) | 3.1 | > 200 | > 200 | > 200 | > 200 | 9.6 (≈ 32.7 µM) | 6.25 (≈ 21.3 µM) |  |  |  | 
O=C1CC2(CCCCC2)Oc2cc(O)ccc21 | 100 (≈ 431 µM) |  | > 200 |  | > 200 | > 200 |  | > 200 | 200 (≈ 861 µM) | 200 (≈ 861 µM) | 50 (≈ 215 µM) | 
O=C1CC(c2ccc(N3CCCCC3)cc2)Oc2cc(O)ccc21 (stereo not drawn) | > 200 |  | > 200 |  | > 200 | > 200 |  | 200 (≈ 618 µM) | > 200 | > 200 | 12.5 (≈ 38.7 µM) | 
CCCCCCCCCC1CC(O)c2ccc(O)cc2O1 (stereo not drawn) | > 200 |  | > 200 |  | > 200 | > 200 |  | 50 (≈ 171 µM) | 20 (≈ 68.4 µM) | 25 (≈ 85.5 µM) | 12.5 (≈ 42.7 µM) | 
CCCCCCCC1CC(=O)c2c(OCOC)cc(OCOC)cc2O1 (stereo not drawn) | 50 (≈ 136 µM) |  | > 200 |  | > 200 | > 200 |  | > 200 | > 200 | > 200 | 12.5 (≈ 34.1 µM) | 
CC(C)=CCCC(C)CC1CC(=O)c2cc(O)ccc2O1 (stereo not drawn) | 200 (≈ 694 µM) |  | > 200 |  | > 200 | > 200 |  | 6.25 (≈ 21.7 µM) | 6.25 (≈ 21.7 µM) | 12.5 (≈ 43.3 µM) | 3.13 (≈ 10.9 µM) | 
CC(C)=CCCC(C)CC1CC(=O)c2c(O)cccc2O1 (stereo not drawn) | > 200 |  | > 200 |  | > 200 | > 200 |  | > 200 | > 200 | > 200 | > 200 | 
O=C1CC(CCc2ccccc2)Oc2cc(O)ccc21 (stereo not drawn) | 100 (≈ 373 µM) |  | > 200 |  | > 200 | > 200 |  | > 200 | 50 (≈ 186 µM) | 50 (≈ 186 µM) | 12.5 (≈ 46.6 µM) | 
CCCCCCCCCC1CC(=O)c2ccc(O)cc2O1 (stereo not drawn) | > 200 |  | > 200 |  | > 200 | > 200 |  | 200 (≈ 689 µM) | > 200 | > 200 | > 200 | 
CC1(C)C2CC=C(/C=C/C(=O)c3c(O)cc(O)cc3O)C1C2 (stereo not drawn) | > 200 |  | > 200 |  | > 200 | > 200 |  | 25 (≈ 83.2 µM) | > 200 | 200 (≈ 666 µM) | 6.25 (≈ 20.8 µM) | 
CCCCCc1cc(OC(=O)c2c(O)cc(O)cc2CCCCC)cc(O)c1C(=O)O |  |  |  |  |  |  |  |  |  |  |  | 14
O=C1CC(C2CCCC2)Oc2cc(O)cc(O)c21 (stereo not drawn) | 200 (≈ 806 µM) |  | > 200 |  | > 200 | > 200 |  | 50 (≈ 201 µM) | 100 (≈ 403 µM) | 50 (≈ 201 µM) | 6.25 (≈ 25.2 µM) | 
CCCCCCCC1CC(O)c2ccc(O)cc2O1 (stereo not drawn) | 25 (≈ 94.6 µM) |  | > 200 |  | > 200 | > 200 |  | 25 (≈ 94.6 µM) | 12.5 (≈ 47.3 µM) | 12.5 (≈ 47.3 µM) | 6.25 (≈ 23.6 µM) | 
CSc1ccc2c(c1)N(CCC1CCCCN1C)c1ccccc1S2 (stereo not drawn) [THIORIDAZINE] |  |  |  |  |  |  | 5.3 (≈ 14.3 µM) |  |  |  |  | 
CCCC1CC(=O)c2c(O)cc(O)cc2O1 (stereo not drawn) | 200 (≈ 900 µM) |  | > 200 |  | > 200 | > 200 |  | 200 (≈ 900 µM) | 100 (≈ 450 µM) | 100 (≈ 450 µM) | 50 (≈ 225 µM) | 
C=CCOc1ccccc1C1CC(=O)c2ccc(O)cc2O1 (stereo not drawn) | 100 (≈ 337 µM) |  | > 200 |  | > 200 | > 200 |  | 50 (≈ 169 µM) | 25 (≈ 84.4 µM) | 25 (≈ 84.4 µM) | 12.5 (≈ 42.2 µM) | 
CC1(C)C2CC=C(C3CC(=O)c4c(O)cc(O)cc4O3)C1C2 (stereo not drawn) | 200 (≈ 666 µM) |  | > 200 |  | > 200 | > 200 |  | 12.5 (≈ 41.6 µM) | 12.5 (≈ 41.6 µM) | 6.25 (≈ 20.8 µM) | 3.13 (≈ 10.4 µM) | 
COCOc1ccc2c(c1)OC(C1=CCC3CC1C3(C)C)CC2=O (stereo not drawn) | 100 (≈ 304 µM) |  | > 200 |  | > 200 | > 200 |  | > 200 | > 200 | > 200 | 6.25 (≈ 19 µM) | 
CCCCCCCCCC1C/C(=N\OC)c2c(O)cc(O)cc2O1 (stereo not drawn) | 200 (≈ 596 µM) |  | > 200 |  | > 200 | > 200 |  | > 200 | 100 (≈ 298 µM) | 25 (≈ 74.5 µM) | > 200 | 
